Source: article PMC3889518 (European Journal of Clinical Pharmacology, 2013)
pKi: −log10 of the molar value. Entries after “also recorded” stand apart in the source; their conditions may differ.

Tests used:
[1] = test system: OATP1B1; conditions: co-administration of cyclosporin, inhibitor of OATP1B1; cited from earlier work
[2] = high first-pass effect; cited from earlier work
[3] = test system: CYP2C8; conditions: cited from earlier work
[4] = test system: CYP3A4; conditions: co-administration with ketoconazole, strong inhibitor of CYP3A4; cited from earlier work
[5] = test system: CYP2C8; conditions: strong inhibitor of CYP2C8; cited from earlier work
[6] = molecular target: CYP3A4 (Homo sapiens, UniProt P08684); type: in vivo; conditions: repeat dosing of vercirnon 500 mg BID, midazolam probe, healthy subjects
Sequence of CYP3A4 (Homo sapiens, UniProt P08684) (P08684 whole entry): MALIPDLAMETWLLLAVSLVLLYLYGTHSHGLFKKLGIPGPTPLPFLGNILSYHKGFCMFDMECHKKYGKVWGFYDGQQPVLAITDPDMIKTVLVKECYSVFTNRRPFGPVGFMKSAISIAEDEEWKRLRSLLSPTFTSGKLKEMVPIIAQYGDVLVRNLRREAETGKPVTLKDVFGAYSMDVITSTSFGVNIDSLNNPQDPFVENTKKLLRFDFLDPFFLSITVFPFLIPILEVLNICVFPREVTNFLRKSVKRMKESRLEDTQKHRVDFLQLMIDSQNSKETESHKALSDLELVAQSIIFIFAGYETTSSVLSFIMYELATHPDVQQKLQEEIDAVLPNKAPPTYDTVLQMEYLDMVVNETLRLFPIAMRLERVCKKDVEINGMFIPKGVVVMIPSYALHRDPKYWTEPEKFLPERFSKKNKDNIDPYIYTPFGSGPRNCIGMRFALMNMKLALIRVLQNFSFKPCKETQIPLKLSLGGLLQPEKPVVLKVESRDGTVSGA

[7] = molecular target: T1, CYP2C8 (Homo sapiens, UniProt P10632); type: in vivo; conditions: repeat dosing of vercirnon 500 mg BID, pioglitazone probe, healthy subjects
T1 sequence (P10632 1-490): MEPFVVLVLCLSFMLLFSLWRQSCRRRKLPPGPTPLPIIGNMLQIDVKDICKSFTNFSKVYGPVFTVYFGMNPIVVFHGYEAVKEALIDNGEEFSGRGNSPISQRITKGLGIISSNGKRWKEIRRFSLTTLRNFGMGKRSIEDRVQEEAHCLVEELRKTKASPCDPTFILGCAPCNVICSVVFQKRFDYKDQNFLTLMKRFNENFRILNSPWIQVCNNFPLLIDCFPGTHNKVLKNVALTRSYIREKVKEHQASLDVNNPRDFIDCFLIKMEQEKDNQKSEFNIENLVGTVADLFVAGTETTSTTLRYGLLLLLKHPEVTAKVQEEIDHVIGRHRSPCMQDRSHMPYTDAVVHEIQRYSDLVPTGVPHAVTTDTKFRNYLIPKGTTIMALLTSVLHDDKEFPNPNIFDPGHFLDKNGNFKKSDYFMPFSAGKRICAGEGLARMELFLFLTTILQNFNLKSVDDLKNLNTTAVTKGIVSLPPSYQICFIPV

[8] = molecular target: CYP2C19 (Homo sapiens, UniProt P33261); type: in vivo; conditions: repeat dosing of vercirnon 500 mg BID, omeprazole probe, healthy subjects
Sequence of CYP2C19 (P33261 whole entry): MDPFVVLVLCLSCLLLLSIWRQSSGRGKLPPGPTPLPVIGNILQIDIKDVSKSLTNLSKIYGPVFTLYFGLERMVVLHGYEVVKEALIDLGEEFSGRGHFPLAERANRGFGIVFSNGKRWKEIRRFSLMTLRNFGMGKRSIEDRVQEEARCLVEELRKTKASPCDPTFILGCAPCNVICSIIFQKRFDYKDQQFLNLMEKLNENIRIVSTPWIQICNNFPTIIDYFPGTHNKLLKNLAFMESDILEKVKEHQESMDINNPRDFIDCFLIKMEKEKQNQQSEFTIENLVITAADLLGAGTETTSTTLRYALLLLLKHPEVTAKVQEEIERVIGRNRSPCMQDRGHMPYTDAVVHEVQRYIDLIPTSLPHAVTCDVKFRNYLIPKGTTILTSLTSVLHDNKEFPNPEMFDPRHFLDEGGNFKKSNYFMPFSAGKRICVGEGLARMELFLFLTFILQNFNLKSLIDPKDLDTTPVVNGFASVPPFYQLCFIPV

[9] = test system: BCRP and OATP1B1; type: in vivo, human; conditions: repeat dosing of vercirnon 500 mg BID, rosuvastatin probe, healthy subjects
In short: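 Open-label, single-sequence study in 24 healthy adults aged 18–55. Rosuvastatin 10 mg oral tablet was given alone on day 4 and again on day 14 with vercirnon 500 mg BID after meals (days 5–14). Dosing was 30 min after breakfast with 240 mL water. Serial plasma samples were taken over 48 h. Non-compartmental AUC0–∞ was loge-transformed and analysed in a mixed-effects model (treatment fixed, subject random), giving a geometric LS mean ratio with 90% CI.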

[10] = type: in vivo, human; conditions: day 10 compared with day 5, vercirnon 500 mg BID
In short: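 Vercirnon 500 mg BID, taken after meals, starting study day 5. Six volunteers had serial plasma sampling over 24 h on days 5 and 10 for vercirnon and two metabolites. Non-compartmental AUC0–τ, Cmax and tmax were determined. Accumulation ratio for AUC0–τ and Cmax compared day 10 with day 5. Metabolite:parent AUC0–τ ratios were molar. Steady state was tested on day 6–11 troughs from all 24 subjects by the 90% CI of the regression slope.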

[11] = Safety and tolerability in healthy subjects; type: in vivo, human
[12] = oral administration 250 to 1,000 mg; cited from earlier work
[13] = ref ChemoCentryx, data on file; cited from earlier work
[14] = test system: human p-glycoprotein transporter protein; conditions: ref ChemoCentryx, data on file; cited from earlier work
[15] = ref ChemoCentryx, data on file; cited from earlier work; remark: listed apart in the source
[16] = multiple oxidative and reductive pathways, including CYP3A4, CYP2C19 and CYP2B6; ref ChemoCentryx, data on file; cited from earlier work
[17] = read-out: maximum observed concentration [Cmax] range; likely therapeutic plasma concentrations; ref ChemoCentryx, data on file; cited from earlier work
[18] = test system: breast cancer resistant protein (BCRP); conditions: ref ChemoCentryx and GlaxoSmithKline, data on file; cited from earlier work
[19] = test system: OAT1B1; conditions: ref ChemoCentryx and GlaxoSmithKline, data on file; cited from earlier work
[20] = test system: OAT1; conditions: ref ChemoCentryx and GlaxoSmithKline, data on file; cited from earlier work
[21] = test system: OAT3; conditions: ref ChemoCentryx and GlaxoSmithKline, data on file; cited from earlier work

## CC(C)c1nc(N(C)S(C)(=O)=O)nc(-c2ccc(F)cc2)c1/C=C/[C@@H](O)C[C@@H](O)CC(=O)O [Rosuvastatin]
[1]
  Increase of rosuvastatin AUC: 7 fold
[2]
  bioavailability: ~20%

## CCc1ccc(CCOc2ccc(CC3SC(=O)NC3=O)cc2)nc1 (stereo not drawn) [Pioglitazone]
[3]; co-administration with gemfibrozil
  Increase of pioglitazone AUC: 3.4 fold
[3]; co-administration with rifampin, inducer of CYP2C8
  Decrease of exposure (AUC) of pioglitazone: 54%
[4]
  Increase of pioglitazone: 34%

## Cc1ccc(C)c(OCCCC(C)(C)C(=O)O)c1 [gemfibrozil]
[5]
  pKi: 4.12 to 4.16

## CC(C)(C)c1ccc(S(=O)(=O)Nc2ccc(Cl)cc2C(=O)c2cc[n+]([O-])cc2)cc1 [Vercirnon]
[6]
  Effect on CYP3A4 enzyme activity: no clinically significant effect
[7]
  Effect on CYP2C8 enzyme activity: no clinically significant effect
[8]
  Effect on CYP2C19 enzyme activity: no clinically significant effect
[9]
  Effect on BCRP or OATP1B1 transporter activity: no clinically significant effect
[10]
  Average accumulation in terms of AUC0–τ: 14%
  Average accumulation in terms of Cmax: 3%
[11]; 24 healthy subjects, all treatments over 14 days, vercirnon 500 mg BID
  Tolerability: well tolerated
[12]
  time to maximum concentration (tmax): 3 to 4 h
[13]
  protein bound: > 90%
[14]
  Substrate for human p-glycoprotein transporter protein or other transport proteins: unlikely to be a substrate
[15]
  Permeability: passively permeable
[16]
  Metabolism: extensively metabolised
[17]
  Cmax: 3 to 5 µM
[18]
  Inhibition of BCRP in vitro: can inhibit
[19]
  Inhibition of OAT1B1 in vitro: has the potential to inhibit; also recorded: can inhibit
[20]
  Inhibition of OAT1 in vitro: can inhibit
[21]
  Inhibition of OAT3 in vitro: can inhibit

## Cc1ncc2n1-c1ccc(Cl)cc1C(c1ccccc1F)=NC2 [Midazolam, reference compound]
[11]; of 24 subjects, on 19 occasions, midazolam alone or midazolam + vercirnon
  Somnolence, number of subjects reporting: 13 subjects
